Screening results from PubChem BioAssay.
Compounds with a hit are over-represented: about 12% of the library has one in this group of screens.
CHOP inh = blocks CHOP induction under ER stress; 220,000 tested, 3.8% active; CHO-K1 CHOP-promoter luciferase, tunicamycin-induced, 15-18 h; inhibition, % at 10 µM;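 active = compounds that reduced the stress-induced luciferase reporter signal by more than about 70% of percent inhibition, limit read from the data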
Arbovirus inh = arbovirus infection inhibition. arbovirus infection cell-based antiviral screen. 200,000 tested, 0.37% active. inhibition, % at 10 µM; in the data active = inhibition above about 30%
Rad51 HR inh = blocks human Rad51 in homologous recombination; Q06609; hRad51 DNA strand exchange, fluorescence dequenching; inhibition, % at 10 µM; 200,000 tested, 0.085% active; AID 1385;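 active = inhibition above 40% at the single screening dose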
Target sequence (Q06609 whole entry, looked up): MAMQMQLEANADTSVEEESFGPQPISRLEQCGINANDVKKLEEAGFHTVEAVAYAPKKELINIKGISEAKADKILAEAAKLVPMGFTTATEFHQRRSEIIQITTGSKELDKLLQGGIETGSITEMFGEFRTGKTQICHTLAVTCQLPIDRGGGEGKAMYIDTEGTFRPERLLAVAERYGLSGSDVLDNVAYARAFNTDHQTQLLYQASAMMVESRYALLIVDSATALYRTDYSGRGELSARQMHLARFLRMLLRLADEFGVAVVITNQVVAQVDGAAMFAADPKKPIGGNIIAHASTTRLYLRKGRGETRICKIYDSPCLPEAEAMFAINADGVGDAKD
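material = hRad51 filaments on single-stranded DNA | reagent = Donor/quencher-labelled 47-bp dsDNA substrate | compound = 10 µM final, single point | schedule = strand-exchange reaction 15 min at room temperature | measured by = fluorescein emission 520 nm, excitation 485 nm | read-out basis = % inhibition versus plate control and blank means | benchmarks = plate controls and plate blanks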
L major viab = reduces viability of Leishmania major promastigotes; resazurin fluorescence viability; inhibition, % at 10 µM; 200,000 tested, 9% active; AID 1063;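 note: promastigotes grown with compound for 44 hours at 28 °C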
Wee1 degr inh = inhibitors of human Wee1 degradation; HeLa Luc-Wee1K328M stability, luciferase luminescence; 100% = proteasome inhibitor MG132 effect; P30291; reporter increase, % at 5 µM; 220,000 tested, 1.2% active;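 active = activation above the mean of all tested compounds plus 3 SD, set per screening run, cut at about 8.8% in these data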;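 note: cells exposed to compound for 20 h before luminescence read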
PKD1 inh = PKD1 (human) kinase inhibition; Q15139; PKD1 kinase fluorescence polarization assay; inhibition, % (concentration not given with the values); 200,000 tested, 0.056% active; AID 797
Numbers stand for hits; 0 = inactive; - = no result given. Cut-off read from the data, not from the text of the source, unless noted: active = inhibition above about 50%; inactive = the rest.

SMILES	CHOP inh	Arbovirus inh	Rad51 HR inh	L major viab	Wee1 degr inh	PKD1 inh
CCOc1cc(/C=N/NC(=O)C(=O)NCCCOC(C)C)cc(Br)c1O	0	0	0	70	0	0
COc1ccc2c(c1)-c1nc(/N=C/c3ccccc3O)sc1CC2	0	0	0	0	0	0
O=C1CC(CCC(=O)NC2CC2)c2ccccc2N1 (stereo not drawn)	0	0	0	0	9.0	0
CCOc1ccccc1NC(=O)/C=C/c1ccccc1[N+](=O)[O-]	0	0	0	78	0	0
CC1(C)CC(=O)C2=C(C1)NC(=S)C(C#N)C21CCCCC1 (stereo not drawn)	0	-	0	-	0	-
Cc1ccc(-c2ccc(S(=O)(=O)NCc3ccco3)cc2)cc1	75	0	-	0	0	0
COc1cc(C2C(C#N)=C(N)Oc3c2ccc2ccccc32)ccc1OCC(=O)Nc1ccc(C)cc1 (stereo not drawn)	0	0	-	69.1	0	0
O=C(Nc1ccc(S(=O)(=O)NC2=NCCCCC2)cc1)C1COc2ccccc2O1 (stereo not drawn)	0	-	41	-	0	-
CCOC(=O)c1c(C)nc(C)c2c(=O)oc3ccccc3c12	0	0	-	0	0	0
Oc1c(CN2CCOCC2)cc(-c2ccccc2)cc1CN1CCOCC1	0	0	0	0	0	0
O=C(/C=C/c1ccccc1Cl)Nc1ccncc1	0	0	0	100	0	0
CCN(CC)CCOc1ccc2c(c1)C(=NO)c1cc(OCCN(CC)CC)ccc1-2	0	0	0	100.5	0	0
COCCn1c(C)cc(C(=O)COC(=O)c2ccc[nH]c2=O)c1C	0	0	0	57.2	0	0
CSc1ccc(/C=C/C(=O)c2ccc(NC(=O)Cc3ccccc3)cc2)cc1	0	0	0	91.5	0	0
CN1CCN(Cc2nc3ccccc3c(=O)n2Cc2nc(-c3ccc4ccccc4c3)cs2)CC1	88	0	0	100	0	0
Cn1cccc1-c1nc2ccc(NC(=O)c3ccc([N+](=O)[O-])cc3)cc2[nH]1	0	0	0	0	0	0
Cc1ccc(NS(=O)(=O)c2ccc(NC(=O)CSc3ccc(Cl)cc3)cc2)c(C)c1	70	0	0	0	0	0
CCc1cc(C)cc(OCCNC(=O)c2ncn[nH]2)c1	0	0	0	0	0	0
Cc1ccc2cc(CN(c3ccccc3)S(=O)(=O)c3ccccc3)c(=O)[nH]c2c1	0	-	0	-	0	-
O=C(O/N=C(\c1ccccc1)c1ccncc1)c1ccccc1Cl	0	0	0	0	9.6	0
N#Cc1ccc(-c2csc(NC(=O)c3ccc(N4C(=O)CCC4=O)cc3)n2)cc1	0	-	0	-	0	-
COc1ccc(-c2csc(NC(=O)CSc3nc(SC)ns3)n2)cc1	0	0	-	51.7	0	0
CCC(C)NCCCOc1cc(Cl)ccc1Cl (stereo not drawn)	0	0	0	100	0	0
Cc1cccc(NC(=O)Nc2ccc(Oc3c(F)c(F)c(F)c(F)c3F)cc2)c1	0	0	0	0	0	0
CCCCCc1ccc(-c2ccc(=O)[nH]n2)cc1	93	0	-	0	0	0
SMILES	CHOP inh	Arbovirus inh	Rad51 HR inh	L major viab	Wee1 degr inh	PKD1 inh
COC(=O)C1=C2c3[nH]c4ccccc4c3CCN2C(=O)CC1	-	-	0	-	-	-
CC(=O)c1cccc(CN2CCN(Cc3ccccc3)C(CCO)C2)c1 (stereo not drawn)	0	0	0	0	0	0
COc1cc(N=C2C(=O)N3c4c(cccc42)C(C)=CC3(C)C)cc(OC)c1	0	0	-	61.4	0	0
CC/C(=C/c1sc2ccccc2[n+]1CC)SC	0	0	0	91	0	0
CC(C)(C)c1ccc(C(=O)N/N=C/c2ccc(OCCCF)cc2)cc1	0	0	0	0	0	0
O=C(c1ccccc1)N1CCN(C2CCCCCC2)CC1	0	0	0	0	0	0
COC(=O)N/N=C/c1cccs1	0	0	0	0	0	0
c1ccc2c(NCC3CCCO3)nc(N3CCCCC3)nc2c1 (stereo not drawn)	0	0	0	67.5	0	0
CN(Cc1nc(Cc2ccccc2F)no1)Cc1cccc2ncccc12	0	0	0	0	0	0
Cc1ccc(C(=O)O)cc1NC(=S)NC(=O)c1ccc(-c2ccccc2)cc1	0	0	0	0	0	0
C/C(=N/NC(=O)c1ccco1)c1cccc(NC(=O)c2ccc(C)o2)c1	0	0	0	66.1	0	0
Cc1nc(CN2CCCCC2)cc(=O)[nH]1	0	0	0	0	0	0
CCCCN(CC)CCCNC(=O)C1CCN(c2ncnc3c2sc2cccc(F)c23)CC1	0	0	0	100	0	0
CC1CCC2(CC1)NC(=O)N(CC(=O)N1CCN(S(=O)(=O)c3ccccc3)CC1)C2=O (stereo not drawn)	0	0	0	0	9.7	0
C=CCc1ccccc1OCCCCN1CCCC1	0	0	0	77	0	0
Cn1c(-c2ccc3c(c2)OCO3)cnc1NC(=O)CCC(=O)NCCc1ccccc1	0	0	0	0	0	0
COC(=O)c1ccc(Cl)c(NC(=O)NC23CC4CC(CC(C4)C2)C3)c1	0	0	0	0	0	0
O=C(Nc1cccc(F)c1)N1CCCC(CNS(=O)(=O)Cc2ccccc2)C1 (stereo not drawn)	0	0	0	92	0	0
CCCCCCCC(=O)N/N=C/c1cccnc1	0	0	0	0	0	0
COc1ccc(Cc2nnc(N/N=C/c3ccc(O)cc3)[nH]c2=O)cc1OC	84.3	0	0	97.6	0	0
O=c1[nH]c(CSc2ncccn2)nc2c1cnn2-c1ccccc1	0	0	0	54.5	0	0
COc1ccccc1NS(=O)(=O)c1cccc(NC(=O)c2sc3ccccc3c2Cl)c1	0	0	-	95	0	0
CC(C)Cc1nc(N2CCN(C(=O)c3ccco3)CC2)c(C#N)c2c1CCC2	0	0	0	51	0	0
Cc1ccc(OCC(=O)N(c2ccccn2)C2CCCCC2)c(C)c1	0	0	0	87	0	0
CCOc1ccc(-n2c(C)c(C(=O)OC)c3cc(O)ccc32)cc1	81	-	0	-	0	-
SMILES	CHOP inh	Arbovirus inh	Rad51 HR inh	L major viab	Wee1 degr inh	PKD1 inh
CC(C)N(C(=O)CSc1nnc(-c2ccc3c(c2)OCO3)n1C)C(C)C	0	0	0	0	0	0
NS(=O)(=O)c1ccc(CNC(=O)c2csc3c2CCCC3)cc1	0	0	0	0	0	0
COCCn1cnc2c1c(=O)n(CC(=O)OCC#N)c(=O)n2Cc1ccccc1	0	0	0	0	0	0
CCOC(=O)c1c(C)[nH]c(C(=O)COC(=O)C(C)N2C(=O)C3CCCCC3C2=O)c1C (stereo not drawn)	0	0	0	0	0	0
CCOC(=O)C1(Cc2ccccc2C(F)(F)F)CCN(C(C)CCn2cccn2)CC1 (stereo not drawn)	0	0	0	0	0	0
Cc1ccc(CNC(=O)CSc2nc3ccsc3c(=O)n2Cc2ccccn2)cc1	0	0	0	0	0	0
